# CHO-K1 Ca antag: nonselective inhibitor or artifact in parental CHO-K1 cells; ATP-induced calcium, Fluo-8 fluorescence; AID 602250; inhibition, % at 3 µM; 360,000 compounds, 0.6% hits;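 active = inhibition above a per-plate cutoff, the plate's mean sample inhibition plus 3 SD, cut at about 24% in these data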;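 also: 0% = DMSO plus EC80 ATP and 100% = DMSO alone without ATP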
# M1 PAM parental: nonselective calcium activators in parental CHO-K1 cells, primary screen, counter-screen for M1 PAM project, cell-based, Fluo-8 calcium fluorescence, full deck, 1536-well; ATP EC20; 0% at ATP EC20, 100% at ATP max; activation, % at 3 µM; 360,000 compounds, 0.02% hits; AID 602247, 2012;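 active = activation above the run cutoff, the mean activation of all test compounds plus 3 SD, cut at about 40% in these data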;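 also: peak over basal fluorescence ratio in a 140 s read after ATP addition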
# CHO parental Ca: ATP-evoked calcium signal inhibitors, parental CHO, primary screen, counter-screen for OX1R antagonist project, cell-based, fluorescence, Fluo-8 calcium dye; parental CHO-K1, ATP-induced calcium, Fluo-8 fluorescence; inhibition, % at 5.6 µM; 330,000 compounds, 0.63% hits; AID 463079, 2010;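 active = inhibition above that plate's mean sample inhibition plus 3 SD, cut at about 26% in these data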;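 also: 0% = ATP-challenged DMSO wells and 100% = DMSO wells without ATP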
#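 Test system: parental CHO cells; detection: calcium-sensitive Fluo-8 fluorescence; evaluation: percent inhibition of calcium signal; also added: ATP as calcium-mobilizing challenge; repeats: one well per compound; control set: ATP-challenged DMSO wells low, unchallenged DMSO wells high; compound: single nominal dose of 5.6 µM per compound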
# M1 ag parental: counter-screen for M1 agonists: effect in parental CHO-K1 cells | Fluo-8 calcium fluorescence; scaled to maximal ATP response, vehicle zero | activation, % at 3 µM | 360,000 compounds, 0.48% hits; in the data active = activation above about 15%;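 also: untransfected CHO-K1 host cells lacking M1 receptor as counterscreen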
# OX1R antag-1: OX1R (HCRTR1) antagonists, primary screen, fluorescence, CHO/OX1R cells, Fluo-8 calcium, orexin A. Fluo-8 calcium fluorescence. inhibition, % at 5 µM. 330,000 compounds, 0.43% hits;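 active = inhibition above its plate's threshold, mean inhibition of all tested compounds on the plate plus 3 SD, cut at about 37% in these data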;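 also: 0% = orexin A challenge wells and 100% = SB-334867-A antagonist wells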
# Target sequence (O43613 whole entry, looked up): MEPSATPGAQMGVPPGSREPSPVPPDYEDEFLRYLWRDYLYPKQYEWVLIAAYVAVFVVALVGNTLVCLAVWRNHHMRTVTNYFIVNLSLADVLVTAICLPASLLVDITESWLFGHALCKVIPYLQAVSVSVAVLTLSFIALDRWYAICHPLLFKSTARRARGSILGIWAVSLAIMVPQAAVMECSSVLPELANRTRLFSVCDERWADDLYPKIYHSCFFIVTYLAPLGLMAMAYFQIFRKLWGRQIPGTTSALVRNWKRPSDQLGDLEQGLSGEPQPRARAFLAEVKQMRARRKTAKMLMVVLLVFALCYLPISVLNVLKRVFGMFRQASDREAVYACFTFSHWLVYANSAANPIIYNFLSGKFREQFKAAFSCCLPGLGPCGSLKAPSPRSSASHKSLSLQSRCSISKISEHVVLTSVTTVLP
# OX1R antag-2: antagonists of human orexin 1 receptor (OX1R) | Orexin/Hypocretin receptor type 1 (Homo sapiens), O43613 | OX1R-expressing cells, FRET antagonist read-out | inhibition, % at 6.6 µM | 330,000 compounds, 1.8% hits | AID 485270, 2010; in the data active = inhibition mostly above about 38%, no sharp cut-off; inactive = mostly below about 40%;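 also: 0% = agonist challenge alone and 100% = reference antagonist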
# Numbers without * were called inactive; . = no result given. A selection: hits, their analogues and other compounds. The true share with any hit is near 2.9%.
SMILES,CHO-K1 Ca antag,M1 PAM parental,CHO parental Ca,M1 ag parental,OX1R antag-1,OX1R antag-2
CC(=O)c1ccc(Sc2nnnn2-c2ccccc2)c([N+](=O)[O-])c1,-11,21,2,2,-4,48
COc1cccc(/C=N/NC(=O)C(=O)NCc2ccco2)c1O,2,0,-13,-1,1,41*
N#Cc1cccc(NC(=O)COc2ccc(-n3ccnc3)cc2)c1,1,-4,23*,5,8,25
CC(=O)c1ccc(NC(=O)COC(=O)/C=C/c2cccs2)cc1,-17,23,-16,0,26,50*
O=C(O)c1cccc(-c2ccc(/C=N/NC(=O)c3cccnc3)o2)c1,-1,7,-1,0,-8,37
O=C(COc1ccccc1F)c1ccc(O)cc1O,0,-7,6,1,-3,13
CC(=O)Nc1ccc(NC(=O)C(C)Sc2nc3ccccc3c(=O)n2CC2CCCO2)cc1 (centres undefined),7,11,-16,0,-29,20
CCCC(=O)Nc1ccc(C(=O)N2CCCC2)cc1,24*,-5,-6,0,7,13
Cn1c(=O)c2c(-c3ccccc3)n(CCCN3CCOCC3)cc2n(C)c1=O,29*,-5,-3,0,-4,1
CCOCCCN(C(=O)c1snc(C(N)=O)c1N)C(C(=O)NC1CCCC1)c1ccc(O)cc1 (centres undefined),-22,17,-13,1,-18,16
O=[N+]([O-])c1ccc(N2CCCCC2)cn1,-2,9,0,0,-6,46
CCc1c(-c2ccccc2)nc2sc3c(c2c1N)CCCC3,1,-21,1,7,-8,49*
O=C(COC(=O)COc1ccc(Br)cc1)NC1CCS(=O)(=O)C1 (centres undefined),-10,18,.,1,.,.
CCc1cccc(CC)c1N1C(=O)C2=C(SCCCS2)C1=O,12,-2,.,26*,.,.
O=C(Nc1cc(Sc2ccccn2)cc([N+](=O)[O-])c1)c1cccc(Cl)c1,1,11,-5,7,-1,37
Cc1nnc(SCc2nnc(-c3cccs3)o2)n1Cc1ccccc1,-21,-2,6,1,9,23
N#C/C(=C/c1ccncc1)c1nc2ccccc2s1,14,-6,44*,10,51*,15
O=[N+]([O-])c1ccc(S(=O)(=O)c2ccccc2)nc1,6,2,25,1,20,59*
COc1ccccc1N(C)S(=O)(=O)c1ccc(C(=O)N2CCCc3ccccc32)cc1,4,5,15,16*,-5,30
O=C(O)c1ccc(-n2c(/C=C/c3ccccc3)nc3ccccc3c2=O)cc1,-6,9,8,3,3,37*
O=C(CN1C(=O)NC2(CCc3ccccc32)C1=O)NCC(=O)Nc1ccc(F)cc1 (centres undefined),-18,4,0,0,-5,-3
NC1=NC2(CCN(Cc3ccccc3)CC2)n2c(nc3ccccc32)N1,29*,-8,-11,-1,-21,9
Cc1ccc(C(=O)N2CCN(c3ccccc3F)CC2)cc1S(=O)(=O)N1CCOCC1,-14,25,-25,1,-14,18
Cc1ccc(/C=N/n2c(C)nc3ccccc3c2=O)s1,.,.,-3,.,-14,5
CN1c2ccccc2Oc2nnc(Cl)cc21,27*,-16,-5,-1,-5,20
CC/C(=N\Nc1ccc([N+](=O)[O-])cc1)c1ccccc1,-5,1,-5,2,-37,53*
COC(=O)CCN1CCc2cc(N=Nc3ccc([N+](=O)[O-])cc3)ccc21,1,-5,-2,1,-11,1
